Results published in ChEMBL document CHEMBL4014347, “Targeting Mycolic Acid Transport by Indole-2-carboxamides for the Treatment of Mycobacterium abscessus Infections” (J Med Chem, 2017).
≈ marks a conversion by molar mass, not a printed value. Calls of active or inactive are those of the source. No cut-off for these calls is given here.

Key:
[1] = system: Mycobacteroides abscessus; test: Inhibition of MmpL3 in Mycobacterium abscessus CIP104536 smooth variant assessed as reduction in trehalose dimycolate synthesis up to 6.2 ug/ml preincubated for 1 hr followed by [14C]acetic acid addition measured after 2 hrs by TLC based autoradiography analysis
Method in brief: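 Exponential cultures in 7H9 with OADC exposed to increasing drug concentrations for 1 h at 37 °C with agitation, then labelled with 1 μCi/mL [14C]acetate (56 mCi/mmol) for 2 h; apolar lipids (TMM, TDM) run on TLC in chloroform/methanol/water 40:8:1; MAME and arabinogalactan-bound mycolates in petroleum ether/acetone 95:5; autoradiography.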

Liver = test: Intrinsic clearance in mouse liver microsomes at 0.5 uM in presence of NADPH by LC-MS/MS analysis; format: ADME, microsome
Method in brief: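 Compound (0.5 μM) incubated with mouse or rat liver microsomes plus NADPH regenerating system; aliquots every 3 min over 30 min analysed for parent by LC-MS/MS; monoexponential decay rate normalized to microsomal protein, expressed as mL/min/g liver.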

[2] = system: Mycobacteroides abscessus; test: Antibacterial activity against CF patient derived Mycobacterium abscessus subsp. abscessus isolate 2524 rough variant after 3 to 5 days by two fold serial dilution method; format: functional
Method in brief: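 Broth microdilution in cation-adjusted Mueller−Hinton broth per CLSI; inoculum 5 × 10^6 CFU/mL of exponential-phase bacteria; two-fold serial dilutions, solvent-only wells as control; 30 °C for 3−5 days; MIC read visually and confirmed by absorbance at 560 nm; triplicate on three independent occasions.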

Cytochrome P450 2D6 = Cytochrome P450 2D6 (Homo sapiens, UniProt P10635); test: Inhibition of CYP2D6 in human liver microsomes preincubated for 5 mins followed by NADPH addition measured after 10 mins by LC-MS/MS analysis; format: ADME
Cytochrome P450 2D6, sequence (P10635 whole entry): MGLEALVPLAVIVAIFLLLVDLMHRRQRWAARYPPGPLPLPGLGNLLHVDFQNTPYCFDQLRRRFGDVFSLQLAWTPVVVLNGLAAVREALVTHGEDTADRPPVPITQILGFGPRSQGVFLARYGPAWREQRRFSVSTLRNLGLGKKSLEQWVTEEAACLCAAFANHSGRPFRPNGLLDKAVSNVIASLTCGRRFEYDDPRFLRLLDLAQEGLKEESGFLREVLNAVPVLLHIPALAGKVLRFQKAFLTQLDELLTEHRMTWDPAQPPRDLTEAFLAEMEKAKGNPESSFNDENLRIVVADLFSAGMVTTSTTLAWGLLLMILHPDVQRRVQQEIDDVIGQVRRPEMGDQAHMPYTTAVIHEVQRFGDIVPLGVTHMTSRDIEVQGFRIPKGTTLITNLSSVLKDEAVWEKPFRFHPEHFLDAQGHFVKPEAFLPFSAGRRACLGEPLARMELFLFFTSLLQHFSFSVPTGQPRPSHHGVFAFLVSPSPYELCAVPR

## O=C(NC1CCCCCC1)c1cc2c(Cl)cc(Cl)cc2[nH]1
[1]
  inhibition: Active
Liver
  CLH: 4.8 mL/min/g
[2]
  MIC: 0.125 µg/mL (≈ 0.384 µM)
Cytochrome P450 2D6
  IC50: ≤ 20 µM
